From PubChem
In the library only some 3.5% were active in any assay of this set; here they are far more common.
MrgX1 antagonist: antagonists of human MrgX1 receptor, primary screen, HEK293 cells, Fluo-4 calcium flux; BAM8-22 antagonism; active compounds read low; B-score at 10 µM; 1.3% of 310,000 active;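 active = calcium-response B-score plate-corrected more than 3 library SD below zero, starting fluorescence within 5 deviations, no agonist response on first addition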;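 also: peak minus trough fluorescence over baseline after final BAM8-22 challenge near maximal dose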
Target sequence (Q96LB2 whole entry, looked up): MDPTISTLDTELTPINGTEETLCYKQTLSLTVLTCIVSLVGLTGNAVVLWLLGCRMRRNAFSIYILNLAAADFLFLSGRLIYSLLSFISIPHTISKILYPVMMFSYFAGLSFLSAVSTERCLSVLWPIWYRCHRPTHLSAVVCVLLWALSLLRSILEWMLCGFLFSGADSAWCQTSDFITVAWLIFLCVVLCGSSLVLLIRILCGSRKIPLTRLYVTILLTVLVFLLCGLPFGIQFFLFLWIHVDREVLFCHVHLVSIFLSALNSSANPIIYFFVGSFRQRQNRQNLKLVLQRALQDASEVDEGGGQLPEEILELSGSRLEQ
RGS4 block: RGS4 inhibitors, primary screen, cell-based, HEK293 M3R inducible RGS4, calcium flux. Fluo-4 calcium flux; active compounds read high; triggered by carbachol at its EC20. B-score at 10 µM. 0.45% of 310,000 active. Regulator of G-protein signaling 4 (Homo sapiens), P49798;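 active = B-score, a plate-corrected calcium signal, over three deviations above library mean, with baseline fluorescence within five deviations of library mean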;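 also: RGS4 expression induced by doxycycline in cells with stable M3 receptor; B-score is computed from the integrated fluorescence ratio over baseline after carbachol; higher B-score means a larger calcium signal and so more RGS4 inhibition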
Target sequence (P49798 whole entry, looked up): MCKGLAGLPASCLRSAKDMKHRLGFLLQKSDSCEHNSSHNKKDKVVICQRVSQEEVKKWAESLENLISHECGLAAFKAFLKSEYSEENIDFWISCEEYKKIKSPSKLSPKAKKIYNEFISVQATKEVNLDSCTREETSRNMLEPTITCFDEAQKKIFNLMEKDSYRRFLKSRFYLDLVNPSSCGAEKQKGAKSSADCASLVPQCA
MrgX1 ag: agonists of human MrgX1 receptor, primary screen, HEK293 cells, Fluo-4 calcium flux | B-score at 10 µM | 0.44% of 310,000 active | Fluo-4 calcium fluorescence, agonist mode; active compounds read high | Mas-related G-protein coupled receptor member X1 (Homo sapiens), Q96LB2;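 active = calcium response B-score plate-corrected fluorescence ratio at least 3 library SD, with starting fluorescence B-score inside 5 SD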
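Test system: HEK293 cells stably expressing human MrgX1 receptor; amount: 15,000 cells per well; doses: compound delivered in addition one of three; times: overnight plating before 1 h dye loading; detection: Fluo-4 NW calcium-flux fluorescence, kinetic read; read-out basis: B-scored fluorescence response ratio; controls: positive and negative controls per plate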
RGS4 pot: RGS4 potentiators or activators, primary screen, cell-based, HEK293 M3R inducible RGS4, calcium flux | carbachol calcium flux Fluo4; active compounds read low | B-score at 10 µM | 0.92% of 310,000 active | AID 463111, 2010;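 active = B-score of the integrated calcium signal more than 4 SD below the library mean, with starting fluorescence not abnormally high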;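 also: negative B-score means reduced calcium response which marks RGS4 activation or potentiation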
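Also added: carbachol at ECmax as muscarinic agonist stimulus; Assay system: HEK293 cells with stable M3R and inducible RGS4; Timing: overnight RGS4 induction, 30 min dye load 37 °C, 20 min compound RT; Measured by: Fluo4-AM (2 µM) calcium-flux fluorescence, kinetic read.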
MrgX1 PAM: positive allosteric modulators of MrgX1, primary screen, HEK293 cells, Fluo-4 calcium flux | Mas-related G-protein coupled receptor member X1 (Homo sapiens), Q96LB2 | FDSS; active compounds read high | B-score at 10 µM | 0.63% of 310,000 active;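 active = plate-corrected calcium response at least 3 library SD above typical, normal starting fluorescence, not activating the receptor alone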;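 also: compound read alongside a low EC10 to EC30 dose of BAM8-22 agonist; peak minus trough fluorescence over baseline measured at the second addition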
Starred values were filed as active, the others as inactive; i = inactive; . = no result given.

SMILES	MrgX1 antagonist	RGS4 block	MrgX1 ag	RGS4 pot	MrgX1 PAM
Cc1ccccc1C(=O)OC1CCN(C)CC1	i	i	i	i	i
COc1ccc(CCNC(=O)CCc2ccc(S(=O)(=O)NC(C)C)cc2)cc1	-5.7*	i	i	i	i
Cc1cnc(NC(=O)CSc2nc3ccccc3s2)s1	i	i	i	i	i
Oc1cccc2c(NC(=S)Nc3ccc(SC(F)F)cc3)cccc12	-5.3*	i	i	i	i
COc1cccc(NC(=O)c2ccccc2Br)c1	i	i	i	i	i
O=C1c2cccc3c(Nc4ccccc4Cl)c([N+](=O)[O-])cc(c23)C(=O)N1CCO	i	i	i	i	i
CCOc1ccc(-c2cc(N3C(=O)Nc4ccccc4N3O)n[nH]2)cc1	-6.7*	i	i	i	i
N#CC1(NC(=O)Cn2ncc(Cl)c(Cl)c2=O)CCCCC1	i	i	i	i	i
COC1(NS(=O)(=O)c2ccc(Br)cc2)C(C)=CC(=O)C=C1C	i	i	i	i	i
CCc1nnc(NS(=O)(=O)c2ccc(NCc3ccccc3O)cc2)s1	i	i	i	i	i
CN(C)c1ccc(/C=C(\C#N)C(=O)Nc2nc3c(s2)CCN(Cc2ccccc2)C3)cc1	i	i	50*	i	i
Cc1ncsc1CCC(=O)N1CCCC(Nc2ccc(C(C)C)cc2)C1 (stereo unspecified)	-6.6*	i	i	i	i
O=C1C2C3C=CC(C3)C2C(=O)N1/N=C/c1cn(Cc2ccc(F)cc2)c2ccccc12 (stereo unspecified)	i	i	i	-8*	i
COc1ccc(-c2csc(N=C(N)N)n2)cc1	i	i	i	i	i
CCOc1ccccc1C(=O)N(Cc1sccc1C)C1CCS(=O)(=O)C1 (stereo unspecified)	i	i	i	i	i
O=C(N/N=C/c1ccccc1F)c1cccc(NC(=O)c2ccccc2Cl)c1	i	i	i	i	8.4*
CC(C)Nc1nc(NC(C)C)nc(SCCOC(=O)Nc2ccc(Cl)cc2Cl)n1	i	i	i	i	i
Cc1ccc(S(=O)(=O)N2[C@@H](c3ccc(Cl)cc3)C(C(=O)O)=CC[C@H]2c2cccc(Cl)c2)cc1	i	.	30*	.	i
COC(=O)C(C)Oc1ccc2c(c1)O/C(=C\c1ccco1)C2=O (stereo unspecified)	i	i	i	-9.1*	i
Cc1ccc(S(=O)(=O)NCC(=O)N(CCc2ccccc2)CC(=O)NCc2ccco2)cc1	.	i	.	i	.
CC1(c2nnc(-c3ccc(Cl)cc3)o2)CC(c2cccc(Cl)c2)=NO1 (stereo unspecified)	-5.9*	i	i	i	i
COc1ccc(C(=O)N/N=C(/C)c2cccc(NC(=O)c3ccncc3)c2)cc1OC	i	i	i	-7*	i
COc1ccc(C(c2nnnn2Cc2ccccc2)N2CCN(c3ccccc3)CC2)cc1 (stereo unspecified)	i	i	i	i	i
COc1ccc(/C=N/n2cnnc2)cc1Br	i	i	i	i	i
Cc1c(C(=O)NCCC2=CCCCC2)oc2ccc(S(=O)(=O)N3CCC4(CC3)OCCO4)cc12	i	i	i	-8*	i
SMILES	MrgX1 antagonist	RGS4 block	MrgX1 ag	RGS4 pot	MrgX1 PAM
COC(=O)C1CCCCN1C(=O)c1ccc2oc(Cc3ccccc3)nc2c1 (stereo unspecified)	-5.3*	i	i	i	i
CCOC(=O)c1ccc(NC(=O)c2nc[nH]c2C(=O)N2CCC(C)CC2)cc1	i	i	i	i	i
COc1ccc(CCNc2oc(COc3ccccc3Cl)nc2C#N)cc1OC	i	i	i	-7.3*	i
Cc1cc(C)nc(OC(=O)c2ccc(Cl)cc2Cl)n1	i	i	i	-7.3*	i
COc1cc(CN2CCC(n3nccc3NC(=O)c3ccc4c(c3)OCO4)CC2)ccc1O	i	i	i	i	i
NNC(=S)Nc1ccc(S(=O)(=O)N2CCCCC2)cc1	i	i	i	i	i
CCCN(CCC)CCNC(=O)CN1C(=O)COc2ccc(S(=O)(=O)N3CCOCC3)cc21	i	i	i	i	i
O=C(Nc1cccc(S(=O)(=O)N2CCOCC2)c1)c1ccc2c(=O)n3c(nc2c1)CCCCC3	i	i	i	-7.3*	i
O=C(O)c1cc([N+](=O)[O-])ccc1N1CCC(Cc2ccccc2)CC1	i	i	40*	i	i
CCN1CCN(CC(=O)N/N=C/c2cc(Br)cs2)CC1	i	i	i	i	i
CCc1ccc(C2C(C#N)=C(N)SC(N)=C2C#N)s1	-6.1*	i	i	i	i
CC(C)c1ccc2c(c1)C(N1CCNCC1)Cc1ccc(F)cc1S2 (stereo unspecified)	i	i	i	-8.7*	i
O=C(c1ccc(Cl)cc1)N1CCN(c2ncccn2)CC1	i	i	i	i	i
O=C(COc1ccccc1Cl)Nc1cccc(S(=O)(=O)NC2=NCCCCC2)c1	i	i	i	i	i
CC1=CC(=O)c2ccccc2C1=O	i	i	i	i	i
COc1ccc(/C=C/C(=O)NCC2COc3ccccc3O2)cc1OC (stereo unspecified)	-7.1*	i	i	i	i
O=C(Nc1ccc(C(=O)O)cc1)Nc1ccc([N+](=O)[O-])cc1	i	i	i	i	i
Cc1c(C(=O)OCC(=O)N2C(C)CCCC2C)oc2ccccc12 (stereo unspecified)	i	i	i	i	i
CCOc1ccc(C(Nc2cccnc2)c2cc(Cl)c3cccnc3c2O)cc1 (stereo unspecified)	i	i	i	-8.3*	i
Cc1cccc(OCc2n(CC(=O)OC3CC(C)CCC3C(C)C)c3ccccc3[n+]2C)c1 (stereo unspecified)	-9.6*	i	i	-12*	i
O=c1cc(N2CCCCC2)c(-c2ccccc2)nn1Cc1ccccc1Cl	i	i	i	-7.1*	i
